According to the EternaBench riboswitch data:

System: MS2 coat protein
Test: apparent Kd, MS2 coat protein; higher = weaker binding; RNA-MaP array; FMN 200 µM where present
How it was run: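 Green signal from SNAP-549-labelled MS2 coat protein was normalised to red-channel RNA signal and to the median Fmax of control clusters. The protein was titrated from 0.7 or 1.5 nM, doubling to 3 µM, without and then with constant ligand, over designs transcribed by stalled E. coli RNA polymerase on Illumina sequencing-chip clusters, in 100 mM Tris-HCl pH 7.5, 80 mM KCl, 4 mM MgCl2, BSA, DTT, yeast tRNA and Tween-20. The apparent Kd is the median of filtered per-cluster binding-curve fits.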

[1] = designed as: ON switch for flavin mononucleotide, no ligand
[2] = ligand present: flavin mononucleotide, designed as: ON switch for flavin mononucleotide
[3] = designed as: OFF switch for flavin mononucleotide, no ligand
[4] = ligand present: flavin mononucleotide, designed as: OFF switch for flavin mononucleotide

Sequence | apparent Kd [1] | apparent Kd [2] | apparent Kd [3] | apparent Kd [4]
AAAAGGAUCUAACACGACGGGUCACCAGAAGGGACAUUGGCACAUGAGGAUCACCCAUGUCUAGGUCAGGAUAUGGGAUCAAGA | 72.3 nM | 10.4 nM | – | –
GGACGUCACAUGAACAUGAGGAUCACCCAUGUAAAUUCUCAUGAGGAUAUGGAACCUAAUUGGUUCCAGAAGGCGUGGACGUCC | 849 nM | 489 nM | – | –
AAAGACAGACAUGAGGAUCACCCAUGUUACGAAGAUAAUGGGAGAAGGGCGAUUGCAAAGCAAUCGCAGGAUAUUCAUAUUGUC | 39.6 nM | 10.8 nM | – | –
GGAGCUCCUGACAUGAGGAUCACCCAUGUUCACUUAUUAACUCAGGAUAUCGUCUCGAAACGAGACGAGAAGGGAGAUGCUCCU | 8.36 nM | 6.76 nM | – | –
CAGUACUGUCGAGAGGAUAUGCGGUGAUGGACAUGAGGAUCACCCAUGUUAGCGACAGCAUCACGGCAGAAGGCUCUACUGCUGC | 47.9 nM | 17.2 nM | – | –
AAAGUUCGAGGAUAUCUACUUAGCUACAUGAGGAUCACCCAUGUUAUCCUCCCGCUGGGAAGAGAAGGCGGUUAAA | – | – | 36.5 nM | 210 nM
ACGCGAUGGGAGAAGGUACUUUAAAAUAUUUCCACAUGAGGAUCACCCAUGUAAGGAUAUCCCAUCGUUAAAUAUUAUACAGCA | – | – | 7.07 nM | 5.91 nM
AAAAAGGCAGGAUAUACAUGAGGAUCACCCAUGUAAAGAAAAGAAAGAUCCAAAGAAAGUAGAAGGGCCAAAAA | – | – | 74.8 nM | 286 nM
CGUAGGAUCCAGAAGGCAUGUACAUGAGGAUCACCCAUGUCGAUAGACAUGAGGAUAUGGAUCCUACGAAAAGUGCGAAAGCAC | 17.1 nM | 5.16 nM | – | –
GGAGCAUACAUUAACAUGAGGAUCACCCAUGUCAAAAGACAUGAGGAUAUGGAUCCGAAAAGGAUCCAGAAGGCAUGGUGCUCC | 173 nM | 11.5 nM | – | –
UUGCGGGAUUGAGGAUAUUGAGUACAUAUGUUUAACAUGAGGAUCACCCAUGUGGGUUGCGGUAUCGAGAAGGUAACUUACUAC | 95.8 nM | 104 nM | – | –
CUGACGUCAGGAUAUCUGAUGUCUAACUUCGGUUAGACAUCAGAGAAGGGACAUGAGGAUCACCCAUGUCAGAG | – | – | 28.7 nM | 23.1 nM
UUGAUACAUACCUCCAUAAACAUGAGGAUCACCCAUGUAAGUGAGGAUAUAGAUUGUUUAGUAUACUAGAAGGCACUUAGAUAU | – | – | 13.1 nM | 11.9 nM
GCGGGCCGCGCAGGAUAUACAGGGUACAUGAGGAUCACCCAUGUCCUUGGUGAGAUCAUUUGCCCGUAGAAGGGCGAGGGUCGG | – | – | 44.3 nM | 114 nM
GCUCUACAUGAGGAUCACCCAUGUCCAUCCGCACGAGGAUAUGCAUGGGCGAAAGCUGGUGCAGAAGGCGUGGGAC | 190 nM | 98.8 nM | – | –
UGGACCGAGCUGUCGGUUGGCUCUUAGGAUAUGACAUGAGGAUCACCCAUGUGGGAUCUAAAUUGUCAGAAGGAGGGUUCUGGG | – | – | 48.3 nM | 40.3 nM
GCAAGAACGGGUCAGUCCCAGAUGAGAAGGGUAGGUGGCGAUGAGUACAUGAGGAUCACCCAUGUACAGGAUAUCAUCAUUGUA | – | – | 7.63 nM | 8.66 nM
UGAAAUCAUGUAGGAUAUGCAUGGCGAAGCUACGCAGAAGGACAUGAGGAUCACCCAUGUUAUAGCGUCCGAUAAAGGAUGCAA | – | – | 135 nM | 139 nM
ACUAUACGAGGAUAUACUGACGGGCCUCAGGCAUACAUCAGACAUGAGGAUCACCCAUGUAGAAGGCGUAUACU | – | – | 104 nM | 40.6 nM
AAUAUAAAGCAGAAGGCCUUAUUACAUGAGGAUCACCCAUGUAAUCGUGGGAGGAUAUGCAUGAUACAAGUACGUUUGGUAGGA | 8.76 nM | 5.22 nM | – | –
AUUUUAACAUAGGAUAUCGAAUUUAUUAUUUAACGAGAAGGAUGAACAUGAGGAUCACCCAUGUGGUAUCAUGG | – | – | 217 nM | 93.6 nM
CUGUGACGGUGCGCAAGUGUACGUAGAAGGGUCACAUGAGGAUCACCCAUGUGGGCCUGCGAGUGACAGGAUAUACGUGCGUGC | – | – | 6.39 nM | 12.4 nM
GCCGGAGCAGGAUAUUCAAUAUCACACAUGAGGAUCACCCAUGUCCAGCGAAAGCUGGAGGGAGAAGGGCUCUGGC | – | – | 70.8 nM | 20.3 nM
GUAUAUCACUCAGGAUAUCUGUAAUUUGUUGAAACAUGAGGAUCACCCAUGUUCAUGAAUUUAUAGGAGAAGGGAGAGAUAUAC | 4.58 nM | 4.69 nM | – | –
GUGAAGUGAGGAUAUACGAGAGAGGCUGAACCGGACGAGAAGUAGAAGGCACAUGAGGAUCACCCAUGUACGGG | – | – | – | 236 nM
UGUGUGAGACAGGAUAUGCCGGUUGUAUUGCUGGUAGAAGGGUCUACAUGAGGAUCACCCAUGUGGCCGGUUGG | – | – | 18.6 nM | 23.2 nM
AGUACAUCAGGAUAUACAUGAAAGAUCAUCAUGACCUUUCUACAUGAGGAUCACCCAUGUAGAAGGGAUGUACA | – | – | 20.2 nM | 38 nM
GGUAGAAACAUUAACAUGAGGAUCACCCAUGUCAAAAGAAAUGAGGAUAUCGUAUUCAAUGUAUAUGAGAAGGCAUGGUCUGCC | 15.7 nM | 10.7 nM | – | –

Sequence | apparent Kd [1] | apparent Kd [2] | apparent Kd [3] | apparent Kd [4]
CAAUUGGCACAGAAGGGUGACAUGAGGAUCACCCAUGUAGCGUGGCAUUCAGGAGGAGCCACGCCACAGGAUAUGUGCCGGCAC | 138 nM | 116 nM | – | –
CAAUUUAUGUCAGGAUAUACAAUACAAUGAUUAGUAGAAGGGAUUAAUACAUGAGGAUCACCCAUGUCAUGUGUCAUAAUAACC | – | – | 26.1 nM | 20.1 nM
GUCAGCUCGUGAGGAUAUACAACACUGCUUCGGCAGUGUAUUAAGACCACAUGAGGAUCACCCAUGUAGAAGGCACGAGCUGAU | – | – | 5.18 nM | 14.3 nM
CAGUACUGAGGAUAUACAUGAGGAUCACCCAUGUGUUCCAGCUAGGAAACGAGCAAAAGUAGAAGGCAGUACUG | – | – | 21.9 nM | 282 nM
ACGUAAAUUCGAGGAUAUCGGUGAUAUAAUUUACGAGAAGGCGAUAAUUGUGAUAAACUUAUAGACAUGAGGAUCACCCAUGUA | 42.7 nM | 37.9 nM | – | –
CGGACGUCAGGAUAUCUGAUGUCUAACUUCGGUUAGACAUCAGAGAAGGGACAUGAGGAUCACCCAUGUCCGAG | – | – | 22.2 nM | 16.9 nM
AUAUGAUAGAUAGGAUAUACUAUGGUUGAAUAUGUAGAAGGAUCAAUAGGGAAAUGUACAUGAGGAUCACCCAUGUUAUGGAUU | 32.9 nM | 31.3 nM | – | –
CCGUCACAUGAGGAUCACCCAUGUCAGGAUAUCUAUCAUAGCAUCGAAAGAUGCGGGUAGAGAAGGGACUAUCC | – | – | – | 22.6 nM
CUAGUUGUCGCAGGAUAUGCCCGCUGGUUGGAGGCAGAAGGGUGACACCAAAUAUUAUACAUGAGGAUCACCCAUGUCGCCAAC | 17.9 nM | 19.3 nM | – | –
GUGCCUAACUAGAAGGCCGUAUGCAAAGCAUACGGAGGAUAUGGGUUCCGGAAACGGACAUGAGGAUCACCCAUGUGGCACAAA | 80.4 nM | 10.6 nM | – | –
GUAGCUAUUAUUAUACAUGAGGAUCACCCAUGUUACAUGUGUAAGGAUAUUGAUGUUUUUAUUAUCAAGAAGGUACUAUGCUAC | 12.3 nM | 8.75 nM | – | –
CGGGAGUCAGGAUAUACGAACAUGUCGCCAGAUGUCAAGGUACAUGAGGAUCACCCAUGUAGAAGGGAGGAGAA | – | – | 91 nM | 54.3 nM
UUCUUACAUGAGGAUCACCCAUGUCAGGAUAUCUCCUCACUGCGCUUGCGCAGUGGAUAGAGAAGGGACAGGCU | – | – | 56.8 nM | 50.1 nM
AGUGUGUGGCAGGAUAUUCCGGUCGUGGGUCGGGAAGAAGGGUCUACAUGAGGAUCACCCAUGUGAGCGGUUGA | – | – | 210 nM | 241 nM
UGUCGGAGCAGAGGAUAUUACAUGAGGAUCACCCAUGUAUGAACCAAUAGCUGGGAACAGCAAUGUAAGAAGGCUGCUCCGACA | – | – | 18.6 nM | 201 nM
AGUCGGCGAGGAUAUACAUGAGGAUCACCCAUGUGAGAGAAUAAAGUGAGUUAGACAAGUAGAAGGCGCUGACA | – | – | 47.4 nM | 415 nM
CUAUUGAUAACAGGAUAUAUGAGUCCUACAUGAGGAUCACCCAUGUAGGUGAUCAGCCGUGAUUAGUAGAAGGGUUAUCAAUAG | 12.7 nM | 6.63 nM | – | –
GGCAGUCCGACACAGGAUAUGGGUAACGAAACAUGAGGAUCACCCAUGUGGAAACAUCGGGUUGCCUAGAAGGGUGGAAAGAUUG | 117 nM | 32.1 nM | – | –
GGGUACAUCGGAGGAUAUCAUGUAAAUACAUGAGGAUCACCCAUGUCGAUGGAGACAUCGGAGAUUGAGAAGGCCGAUGCACCG | 203 nM | 8.97 nM | – | –
AUAGAAGACUAGAAGGACCUAGCUGUAUACCGUCGAGGUAUAUAGCUAGGUAGGAUAUGGGACAUGAGGAUCACCCAUGUCUUG | 8.58 nM | 7.58 nM | – | –
AGAAACUACGAGAAGGACAUGUGGUCCUUCAAUUACAUGAGGAUCACCCAUGUAGGAUAUCGUAGUUUCAGGAUCGUGAGAUCA | – | – | 12.7 nM | 3.81 nM
UAUAUAUAGUAAGGAUAUGUAAUUAUUUGAUAAACAGAAGGUACUGACAUGAGGAUCACCCAUGUUUUAGUGUGGGCAUGUAGA | – | – | 88.2 nM | 138 nM
GUAUCGUGAGGAUAUCCAAUAUAUGACAUGAGGAUCACCCAUGUUUCCACUCGUACCUCCGGAGAAGGCACAGUUU | – | – | 32.2 nM | 27.9 nM
GAACUGAAGCAUAGCUUUAGUCGUACAUGAGGAUCACCCAUGUAGGAUAUGGUAGGCUUAGCUUACUAGAAGGAUAGAGUGAUC | – | – | 140 nM | 66.8 nM
GCCAUCGCAUGAGGAUAUGCUCCCGUUUCGGGAGCAGAAGGCAUGUGAUAACACAUGAGGAUCACCCAUGUAGUUAAGAUGGCA | 5.31 nM | 4.45 nM | – | –
CCCUCACAUGAGGAUCACCCAUGUUAGGAUAUCUACCAGGAGCCUAAAAUGGCCCAACGGAGAAGGAACGUGCA | – | – | 19.8 nM | 18.6 nM
AUUAAUUAAUUAAUACAUGAGGAUCACCCAUGUAAUAAGAUCAAGGAUAUCAGCUCGAAUAGAGCUGAGAAGGUGAUCACAUGU | 555 nM | 226 nM | – | –
